UBC13 polyUb – inhibitors of human UBC13 polyubiquitin chain formation. P61088. TR-FRET. inhibition, % at 20 µM. 0.47% of 330,000 active; in the data active = inhibition above about 45%, passing the limit was not always enough; inconclusive = no clear call, values can overlap the other calls
Target sequence (P61088 whole entry, looked up): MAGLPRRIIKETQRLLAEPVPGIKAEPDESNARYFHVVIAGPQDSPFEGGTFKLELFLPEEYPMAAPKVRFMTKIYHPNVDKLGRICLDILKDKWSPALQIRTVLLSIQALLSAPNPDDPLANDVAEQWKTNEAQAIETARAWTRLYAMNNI
UCH37 inh – blocks the human deubiquitinase UCH37; 0.33% of 330,000 active; purified proteasome/UCH37, Ub-AMC cleavage fluorescence; inhibition, % (concentration not given with the values);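 active = mean inhibition over replicate wells above about 20%, limit read from the data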
Target sequence (Q9Y5K5 whole entry, looked up): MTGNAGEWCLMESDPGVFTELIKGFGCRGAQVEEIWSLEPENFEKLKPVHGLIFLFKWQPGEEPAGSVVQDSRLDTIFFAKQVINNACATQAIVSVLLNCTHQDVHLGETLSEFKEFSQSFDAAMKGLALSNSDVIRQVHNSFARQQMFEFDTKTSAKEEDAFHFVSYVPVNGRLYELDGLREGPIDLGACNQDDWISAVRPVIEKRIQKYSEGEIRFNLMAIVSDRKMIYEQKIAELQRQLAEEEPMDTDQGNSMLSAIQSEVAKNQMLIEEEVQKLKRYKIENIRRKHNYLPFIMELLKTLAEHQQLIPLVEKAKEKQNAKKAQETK
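system = Proteasome-associated human UCH37 deubiquitinase | amount = 0.15 nM proteasome as dispensed | medium = pH 7.4 Tris-HCl (50 mM) with ovalbumin, ATP-MgCl2, DTT | incubation = 30 min preincubation with enzyme, 25 min cleavage at room temperature | detection = AMC fluorescence 355/460 nm | read-out basis = percent inhibition | controls = no-proteasome and no-compound wells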
CTSL1 counter – counter-screen for PFM18AAP inhibitors: inhibitors of F. hepatica cathepsin L1; recombinant F. hepatica cathepsin L1, Z-Leu-Arg-MCA fluorescence; inhibition, % at 5.96 µM; 0.49% of 300,000 active; AID 1906;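 active = inhibition above the mean of all tested compounds plus 3 SD, set per screening campaign, cut at about 17% in these data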
PREPL inhibitor – human PREPL enzyme inhibition; 0.68% of 320,000 active; inhibition, % at 5.96 µM; recombinant PREPL, fluorescence polarization activity-based probe; AID 2751; in the data active = inhibition above about 43%
PP1 inh – PP1-alpha (human) inhibition in PP5 counter-screen | P62136 | purified PP1alpha, OMFP fluorescence | inhibition, % at 6.7 µM | 0.9% of 320,000 active;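 active = inhibition above the mean inhibition of all tested compounds plus 3 SD, computed separately for each screening campaign, cut at about 15% in these data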
PP5 primary – PP5 (human) phosphatase inhibition. AID 1987. inhibition, % at 6.7 µM. 0.18% of 320,000 active. purified PP5c, OMFP substrate fluorescence;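 active = inhibition above the campaign's mean inhibition across all tested compounds plus 3 SD, cut at about 9.5% in these data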
PP1 confirm – confirmation of human PP1 phosphatase inhibitors; AID 2358; shares compounds with PP1 inh; 52% of 1,900 active; purified PP1alpha, OMFP substrate fluorescence; inhibition, % at 6.7 µM;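 active = mean PP1 inhibition above a set limit taken from the earlier primary screen, cut at about 15% in these data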
PP5 counter – inhibits human PP5 phosphatase in PP1 counter-screen. shares compounds with PP1 inh. purified PP5c, OMFP fluorescence. inhibition, % at 6.7 µM. 4% of 1,900 active. AID 2360;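 active = mean PP5 inhibition over triplicate wells above about 9.5% taken from the earlier PP1 screen, limit read from the data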
Hits are given with their value; ! = not active in a repeat. Shown are actives, neighbours in structure and some others; about 2.3% of the full set was active somewhere.

What do the screens show for `COc1ccccc1C=NN=C(N)N[N+](=O)[O-]`?
UCH37 inh: inactive

How did CCn1cc(C=c2sc3n(c2=O)C2c4ccccc4OC(C)(N=3)C2C(=O)OC)c(C)n1 (configuration not stated) do in these assays?
UCH37 inh: inactive

Results for C#C[C@@]1(O)CCC2C3CCC4=CC(=NOCC(=O)NC(CCC(N)=O)C(=O)O)CC[C@]4(C)C3CC[C@@]21C (some centres not stated) ?
UCH37 inh: inactive

How did CC1CC(NC(=O)C2C3CCC(O3)C2C(=O)O)CC(C)(C)C1 (configuration not stated) do in these assays?
UBC13 polyUb: inactive; UCH37 inh: inactive; CTSL1 counter: inactive; PREPL inhibitor: inactive; PP1 inh: 80; PP5 primary: 79; PP1 confirm: 30; PP5 counter: 48

Results for O=c1[nH]c(=S)[nH]c(O)c1N=Nc1cc(S(=O)(=O)Nc2ccc(Cl)cc2)ccc1Cl ?
UBC13 polyUb: inactive; UCH37 inh: inactive; PREPL inhibitor: inactive; PP1 inh: 21; PP5 primary: inactive; PP1 confirm: 25; PP5 counter: inactive

How did CCCCCC(=NO)c1c[nH]c2ccccc12 do in these assays?
UCH37 inh: inactive

Results for Clc1ccc(C(Cn2ccnc2)OCc2csc3c(Cl)cccc23)c(Cl)c1 (configuration not stated) ?
UBC13 polyUb: inactive; UCH37 inh: inactive; CTSL1 counter: inactive; PREPL inhibitor: inactive; PP1 inh: 32; PP5 primary: inactive; PP1 confirm: 29; PP5 counter: inactive

Results for COc1ccc2[nH]c3c(c2c1)CCNC3 ?
UBC13 polyUb: inactive; UCH37 inh: inactive; CTSL1 counter: inactive; PREPL inhibitor: inactive; PP1 inh: inactive; PP5 primary: inactive

What do the screens show for `O=P(C(=NO)N1CCOCC1)(N1CCOCC1)N1CCOCC1`?
UCH37 inh: inactive

Results for C[C@H]1CCCC(=O)CCCC=Cc2cc(O)cc(O)c2C(=O)O1 ?
UCH37 inh: inactive

Results for CCCOC(=O)C1C2CCC(O2)C1C(=O)O (configuration not stated) ?
UCH37 inh: inactive

What do the screens show for `COc1ccc(C(=O)NN=CC23CC[C@@H](O)CC2(O)CC[C@@H]2[C@@H]3CCC3(C)C(C4=CC(=O)OC4)CCC23O)cc1` (some centres not stated)?
UCH37 inh: inactive

Results for Cc1ccc2c(c1Cl)NC(C(=O)O)C1CC(Sc3ccccc3[N+](=O)[O-])C(Cl)C21 (configuration not stated) ?
UBC13 polyUb: inactive; UCH37 inh: inactive; CTSL1 counter: inactive; PREPL inhibitor: inactive; PP1 inh: inactive; PP5 primary: inactive

What do the screens show for `CN(C)[C@@H]1C(=O)C(C(N)=O)=C(O)[C@@]2(O)C(=O)C3=C(O)c4c(O)cccc4[C@@](C)(O)C3[C@H](O)C12` (some centres not stated)?
UBC13 polyUb: inactive; UCH37 inh: inactive; CTSL1 counter: inactive; PREPL inhibitor: inactive; PP1 inh: 20; PP5 primary: inactive; PP1 confirm: inactive; PP5 counter: 12!

Results for CC(C)C(=O)Nc1ccc(N2CCN(C)CC2)c(F)c1 ?
UBC13 polyUb: inactive; UCH37 inh: inactive; CTSL1 counter: inactive; PREPL inhibitor: inactive; PP1 inh: inactive; PP5 primary: inactive

Results for CC(CCc1c[nH]c2ccccc12)=NO ?
UCH37 inh: inactive

What do the screens show for `Cc1ccccc1N1C(=O)/C(=C/c2ccco2)C(=O)NC1=S`?
CTSL1 counter: inactive; PREPL inhibitor: 46; PP1 inh: 69; PP5 primary: inactive; PP1 confirm: 35; PP5 counter: inactive

Results for CCOC(=O)c1cccc(NC(=O)c2c(O)[nH]c(=O)[nH]c2=O)c1 ?
UBC13 polyUb: inactive; UCH37 inh: inactive; CTSL1 counter: inactive; PREPL inhibitor: inactive; PP1 inh: 19; PP5 primary: inactive; PP1 confirm: inactive; PP5 counter: inactive

What do the screens show for `COC1C(OC(=O)c2ccc(C)[nH]2)C(O)C(Oc2ccc3c(O)c(NC(=O)c4ccc(O)c(CC=C(C)C)c4)c(=O)oc3c2Cl)OC1(C)C` (configuration not stated)?
UBC13 polyUb: inactive; UCH37 inh: inactive; CTSL1 counter: inactive; PREPL inhibitor: inactive; PP1 inh: 24; PP5 primary: inactive; PP1 confirm: 17; PP5 counter: inactive

How did O=c1[nH]c(=O)n(CCC2=CCCCC2)c(O)c1/C=N/Nc1cccc2ccccc12 do in these assays?
UBC13 polyUb: inactive; UCH37 inh: inactive; CTSL1 counter: inactive; PREPL inhibitor: inactive; PP1 inh: 21; PP5 primary: inactive; PP1 confirm: 18; PP5 counter: inactive

How did CC(CC(c1ccccc1)c1c(O)c2ccccc2oc1=O)=NNc1ccc([N+](=O)[O-])cc1[N+](=O)[O-] (configuration not stated) do in these assays?
UCH37 inh: inactive

What do the screens show for `CC(=O)c1ccccc1NC(=O)C1C2CCC(O2)C1C(=O)O` (configuration not stated)?
UBC13 polyUb: inactive; CTSL1 counter: inactive; PREPL inhibitor: inactive; PP1 inh: 72; PP5 primary: 71; PP1 confirm: 33; PP5 counter: 39

How did CCN(CC)C(=O)c1ccc2c(c1)C1C(Cl)C(Sc3ccccc3[N+](=O)[O-])CC1C(C(=O)O)N2 (configuration not stated) do in these assays?
UBC13 polyUb: inactive; UCH37 inh: inactive; CTSL1 counter: inactive; PREPL inhibitor: inactive; PP1 inh: 19; PP5 primary: inactive; PP1 confirm: inactive; PP5 counter: inactive

How did O=C(O)C1C2CCC(O2)C1C(=O)Nc1ccc(F)c(F)c1 (configuration not stated) do in these assays?
UBC13 polyUb: inactive; UCH37 inh: inactive; CTSL1 counter: inactive; PREPL inhibitor: inactive; PP1 inh: 68; PP5 primary: 74; PP1 confirm: inactive; PP5 counter: 22

How did O=C1NC(=O)N(Cc2ccc(F)cc2)C(=O)/C1=C\C=C\c1ccco1 do in these assays?
UBC13 polyUb: inactive; UCH37 inh: inactive; CTSL1 counter: inactive; PREPL inhibitor: inactive; PP1 inh: 21; PP5 primary: inactive; PP1 confirm: 23; PP5 counter: inactive

What do the screens show for `COc1ccc2[nH]c3c(C)c4ccncc4c(C)c3c2c1`?
UBC13 polyUb: inconclusive; UCH37 inh: inactive; CTSL1 counter: inactive; PREPL inhibitor: inactive; PP1 inh: 35; PP5 primary: inactive; PP1 confirm: 17; PP5 counter: inactive

Screens: PubChem, several laboratories
